Data taken from ChEMBL document CHEMBL1240439, “Synthesis and docking studies of novel benzopyran-2-ones with anticancer activity” (2010).

Tests used:
Type in all cases: functional
[1] = Cytotoxicity against human breast cancer cells after 48 hrs by sulforhodamine B assay; details: Cancer cell lines
Method in brief: (§1)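 Cells plated at 5000–40,000/well according to doubling time, then held 24 h at 37 °C, 5% CO2, with time-zero plates TCA-fixed. DMSO stocks (400× top concentration) were diluted in medium containing 50 μg/ml gentamycin, giving five 10-fold or ½-log concentrations. After 48 h, adherent cells were fixed in 10% TCA and suspension cells in 16% TCA (final), stained with 0.4% SRB, read at 515 nm. GI50, TGI and LC50 were calculated per cell line.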

KM12 = assay: Cytotoxicity against human KM12 cells assessed as cell growth at 10 uM after 48 hrs by sulforhodamine B assay; details: KM12, 48 h, read-out: Activity
OVCAR-4 = assay: Cytotoxicity against human OVCAR4 cells after 48 hrs by sulforhodamine B assay; details: OVCAR-4, 48 h
Method in brief: (§2)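 Cells were plated at 5000–40,000/well according to doubling time and preincubated 24 h at 37 °C, 5% CO2. Time-zero plates were TCA-fixed. DMSO stocks were diluted in medium with gentamycin to five concentrations (10-fold or ½ log series) plus control, then incubated 48 h. Adherent cells were fixed with cold TCA (suspension cells with 16% final), stained with SRB, and read at 515 nm. GI50, TGI and LC50 were calculated per line.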

[2] = Cytotoxicity against human prostate cancer cells after 48 hrs by sulforhodamine B assay; details: Cancer cell lines; method in brief: as §1
UACC-257 = assay: Cytotoxicity against human UACC257 cells assessed as cell growth at 10 uM after 48 hrs by sulforhodamine B assay; details: UACC-257, 48 h, read-out: Activity
HCT-116 [3] = assay: Cytotoxicity against human HCT116 cells after 48 hrs by sulforhodamine B assay; details: HCT-116, 48 h; method in brief: as §2
COLO 205 = assay: Cytotoxicity against human COLO205 cells assessed as cell growth at 10 uM after 48 hrs by sulforhodamine B assay; details: COLO 205, 48 h, read-out: Activity
BT-549 = assay: Cytotoxicity against human BT549 cells assessed as cell growth at 10 uM after 48 hrs by sulforhodamine B assay; details: BT-549, 48 h, read-out: Activity
HOP-62 = assay: Cytotoxicity against human HOP62 cells assessed as cell growth at 10 uM after 48 hrs by sulforhodamine B assay; details: HOP-62, 48 h, read-out: Activity
[4] = Cytotoxicity against human leukemia cells after 48 hrs by sulforhodamine B assay; details: Leukemia cell; method in brief: as §1
UO-31 = assay: Cytotoxicity against human UO31 cells assessed as cell growth at 10 uM after 48 hrs by sulforhodamine B assay; details: UO-31, 48 h, read-out: Activity
MDA-MB-468 = assay: Cytotoxicity against human MDA-MB-468 cells assessed as cell growth at 10 uM after 48 hrs by sulforhodamine B assay; details: MDA-MB-468, 48 h, read-out: Activity
[5] = Cytotoxicity against human lung cancer cells after 48 hrs by sulforhodamine B assay; details: Cancer cell lines; method in brief: as §1
CCRF-CEM = assay: Cytotoxicity against human CCRF-CEM cells assessed as cell growth at 10 uM after 48 hrs by sulforhodamine B assay; details: read-out: Activity
NCI-H522 = assay: Cytotoxicity against human NCI-H522 cells assessed as cell growth at 10 uM after 48 hrs by sulforhodamine B assay; details: NCI-H522, 48 h, read-out: Activity
SK-OV-3 = assay: Cytotoxicity against human SKOV3 cells assessed as cell growth at 10 uM after 48 hrs by sulforhodamine B assay; details: SK-OV-3, 48 h, read-out: Activity
SNB-19 = assay: Cytotoxicity against human SNB19 cells assessed as cell growth at 10 uM after 48 hrs by sulforhodamine B assay; details: SNB-19, 48 h, read-out: Activity
HOP-92 = assay: Cytotoxicity against human HOP92 cells assessed as cell growth at 10 uM after 48 hrs by sulforhodamine B assay; details: HOP-92, 48 h, read-out: Activity
SK-MEL-28 = assay: Cytotoxicity against human SK-MEL-28 cells assessed as cell growth at 10 uM after 48 hrs by sulforhodamine B assay; details: SK-MEL-28, 48 h, read-out: Activity
HCT-116 [6] = assay: Cytotoxicity against human HCT116 cells assessed as cell growth at 10 uM after 48 hrs by sulforhodamine B assay; details: HCT-116, 48 h, read-out: Activity
M14 = assay: Cytotoxicity against human M14 cells assessed as cell growth at 10 uM after 48 hrs by sulforhodamine B assay; details: M14, 48 h, read-out: Activity
HCC 2998 = assay: Cytotoxicity against human HCC2998 cells assessed as cell growth at 10 uM after 48 hrs by sulforhodamine B assay; details: HCC 2998, 48 h, read-out: Activity
SW-620 = assay: Cytotoxicity against human SW620 cells assessed as cell growth at 10 uM after 48 hrs by sulforhodamine B assay; details: SW-620, 48 h, read-out: Activity
NCI-H23 = assay: Cytotoxicity against human NCI-H23 cells assessed as cell growth at 10 uM after 48 hrs by sulforhodamine B assay; details: NCI-H23, 48 h, read-out: Activity
NCI-H226 = assay: Cytotoxicity against human NCI-H226 cells assessed as cell growth at 10 uM after 48 hrs by sulforhodamine B assay; details: NCI-H226, 48 h, read-out: Activity
SK-MEL-5 = assay: Cytotoxicity against human SK-MEL-5 cells assessed as cell growth at 10 uM after 48 hrs by sulforhodamine B assay; details: SK-MEL-5, 48 h, read-out: Activity
MOLT-4 = assay: Cytotoxicity against human MOLT4 cells assessed as cell growth at 10 uM after 48 hrs by sulforhodamine B assay; details: MOLT-4, 48 h, read-out: Activity
[7] = Cytotoxicity against human CNS cancer cells after 48 hrs by sulforhodamine B assay; details: Cancer cell lines; method in brief: as §2
OVCAR-3 = assay: Cytotoxicity against human OVCAR-3 cells assessed as cell growth at 10 uM after 48 hrs by sulforhodamine B assay; details: OVCAR-3, 48 h, read-out: Activity
SF-539 = assay: Cytotoxicity against human SF539 cells assessed as cell growth at 10 uM after 48 hrs by sulforhodamine B assay; details: SF-539, 48 h, read-out: Activity
[8] = Cytotoxicity against human renal cancer cells after 48 hrs by sulforhodamine B assay; details: Cancer cell lines; method in brief: as §1
ACHN = assay: Cytotoxicity against human ACHN cells assessed as cell growth at 10 uM after 48 hrs by sulforhodamine B assay; details: read-out: Activity
[9] = read-out: LC50 (the source's name)

Cc1cc(=O)n(C(=O)COc2ccc3c(-c4ccccc4)cc(=O)oc3c2C)[nH]1
GI50 [1]: 4.23 µM | TGI [1]: 33.7 µM | CC50 [1, 9]: 87.5 µM | growth at 10 µM (KM12): -12% | GI50 (OVCAR-4): 1.95 µM | TGI (OVCAR-4): 4.73 µM | GI50 [2]: 2.38 µM | TGI [2]: 5.75 µM | CC50 [2, 9]: 29.4 µM | growth at 10 µM (UACC-257): 6.57% | GI50 (HCT-116 [3]): 1.94 µM | TGI (HCT-116 [3]): 3.76 µM | growth at 10 µM (COLO 205): 6.21% | growth at 10 µM (BT-549): -65.8% | growth at 10 µM (HOP-62): -18.6% | GI50 [4]: 3.44 µM | TGI [4]: 50.8 µM | CC50 [4, 9]: 94 µM | growth at 10 µM (UO-31): 18.6% | growth at 10 µM (MDA-MB-468): -8.13% | GI50 [5]: 3.69 µM | TGI [5]: 37.4 µM | CC50 [5, 9]: 65.1 µM | growth at 10 µM (CCRF-CEM): 13.5% | growth at 10 µM (NCI-H522): -39.2% | growth at 10 µM (SK-OV-3): 15.9% | growth at 10 µM (SNB-19): 33.6% | growth at 10 µM (HOP-92): -64.4% | growth at 10 µM (SK-MEL-28): -47.2% | growth at 10 µM (HCT-116 [6]): -65.9% | growth at 10 µM (M14): 17.6% | growth at 10 µM (HCC 2998): 17.4% | growth at 10 µM (SW-620): -65.9% | growth at 10 µM (NCI-H23): 1.86% | growth at 10 µM (NCI-H226): 0.36% | growth at 10 µM (SK-MEL-5): -31.5% | growth at 10 µM (MOLT-4): 22.7% | GI50 [7]: 2.58 µM | TGI [7]: 8.85 µM | CC50 [7, 9]: 27.7 µM | growth at 10 µM (OVCAR-3): -61.1% | growth at 10 µM (SF-539): -78.2% | GI50 [8]: 10.7 µM | TGI [8]: 21.4 µM | CC50 [8, 9]: 55.2 µM | growth at 10 µM (ACHN): 41.6%
